Where “and” joins values, the source holds several entries; their conditions need not be identical. Equal values may be shown once.
Test system: U2OS
Assay: Multiplex assay against U2OS
Type: toxicity, cell-based
Conditions: human
In short: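 Compound was added to live cells that had been stained at seeding with Hoechst33342, BioTracker Green Microtubule Cytoskeleton Dye, MitoTracker Red and Annexin V Alexa Fluor 680, and imaging followed on a CQ1 microscope at 37°C and 5% CO2. CellPathfinder machine-learning gating divided cells into Hoechst high-intensity objects or normal cells, normal cells into healthy, pyknosed or fragmented nuclei, and pyknosed cells into mitotic or apoptotic. Tubulin, mitochondrial-mass and membrane-permeability phenotypes are per cents of healthy-nucleus cells.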

[1] = 12 h, 1 µM, compound concentration 1 uM
[2] = 12 h, 10 µM, compound concentration 10 uM
[3] = 24 h, 1 µM, compound concentration 1 uM
[4] = 24 h, 10 µM, compound concentration 10 uM
[5] = 48 h, 1 µM, compound concentration 1 uM
[6] = 48 h, 10 µM, compound concentration 10 uM

CCCCCC(O)/C=C/[C@H]1C(=O)CC(O)C1C/C=C\CCCC(=O)O (stereo partly specified)
Population Apoptotic (%) [1]: 60% and 88% | Population Fragmented Nuclei (%) [1]: 28% and 15% | Population Healthy Nuclei (%) [1]: 59% and 76% | Population Hoechst High Intensity Objects (%) [1]: 1% and 0% | Population Membrane Permeable-Phenotype (%) [1]: 5% and 8% | Population Mitochondria Different-Phenotype (%) [1]: 4% and 6% | Population Normal (%) [1]: 98% and 99% | Population Pyknosed Nuclei (%) [1]: 12% and 8% | Population Tubulin-Different-Phenotype (%) [1]: 4% and 8% | Total Cell Count [1]: 203 and 113 | Population Apoptotic (%) [2]: 71% and 66% | Population Fragmented Nuclei (%) [2]: 23% and 16% | Population Healthy Nuclei (%) [2]: 69% and 73% | Population Hoechst High Intensity Objects (%) [2]: 2% | Population Membrane Permeable-Phenotype (%) [2]: 8% and 10% | Population Mitochondria Different-Phenotype (%) [2]: 3% and 2% | Population Mitotic Cells (%) [2]: 28% and 33% | Population Normal (%) [2]: 97% | Population Pyknosed Nuclei (%) [2]: 7% and 9% | Population Tubulin-Different-Phenotype (%) [2]: 5% and 4% | Total Cell Count [2]: 190 and 94 | Population Apoptotic (%) [3]: 86% and 90% | Population Fragmented Nuclei (%) [3]: 27% and 16% | Population Healthy Nuclei (%) [3]: 63% and 74% | Population Hoechst High Intensity Objects (%) [3]: 2% and 0% | Population Membrane Permeable-Phenotype (%) [3]: 3% and 5% | Population Mitochondria Different-Phenotype (%) [3]: 0% and 7% | Population Mitotic Cells (%) [3]: 13% and 9% | Population Normal (%) [3]: 98% and 99% | Population Pyknosed Nuclei (%) [3]: 8% | Population Tubulin-Different-Phenotype (%) [3]: 1% and 4% | Total Cell Count [3]: 250 and 131 | Population Apoptotic (%) [4]: 100% and 90% | Population Fragmented Nuclei (%) [4]: 23% and 16% | Population Healthy Nuclei (%) [4]: 66% and 74% | Population Hoechst High Intensity Objects (%) [4]: 1% and 2% | Population Membrane Permeable-Phenotype (%) [4]: 6% and 5% | Population Mitochondria Different-Phenotype (%) [4]: 4% and 1% | Population Mitotic Cells (%) [4]: 0% and 10% | Population Normal (%) [4]: 98% and 97% | Population Pyknosed Nuclei (%) [4]: 9% and 8% | Population Tubulin-Different-Phenotype (%) [4]: 4% and 2% | Total Cell Count [4]: 216 and 118 | Population Apoptotic (%) [5]: 89% and 100% | Population Fragmented Nuclei (%) [5]: 19% and 13% | Population Healthy Nuclei (%) [5]: 71% and 79% | Population Hoechst High Intensity Objects (%) [5]: 2% | Population Membrane Permeable-Phenotype (%) [5]: 4% and 5% | Population Mitochondria Different-Phenotype (%) [5]: 3% and 4% | Population Mitotic Cells (%) [5]: 10% and 0% | Population Normal (%) [5]: 97% | Population Pyknosed Nuclei (%) [5]: 8% and 7% | Population Tubulin-Different-Phenotype (%) [5]: 2% and 3% | Total Cell Count [5]: 334 and 189 | Population Apoptotic (%) [6]: 89% and 100% | Population Fragmented Nuclei (%) [6]: 23% and 21% | Population Healthy Nuclei (%) [6]: 67% and 70% | Population Hoechst High Intensity Objects (%) [6]: 3% and 2% | Population Membrane Permeable-Phenotype (%) [6]: 6% and 7% | Population Mitochondria Different-Phenotype (%) [6]: 3% | Population Mitotic Cells (%) [6]: 10% and 0% | Population Normal (%) [6]: 96% and 97% | Population Pyknosed Nuclei (%) [6]: 9% and 7% | Population Tubulin-Different-Phenotype (%) [6]: 4% and 3% | Total Cell Count [6]: 302 and 161

CN(C)C/C=C/C(=O)Nc1ccc(C(=O)N2CCCC(Nc3ncc(Cl)c(-c4c[nH]c5ccccc45)n3)C2)cc1 (stereo unspecified)
Population Apoptotic (%) [1]: 77% and 83% | Population Fragmented Nuclei (%) [1]: 31% and 18% | Population Healthy Nuclei (%) [1]: 60% and 77% | Population Hoechst High Intensity Objects (%) [1]: 2% and 0% | Population Membrane Permeable-Phenotype (%) [1]: 5% and 6% | Population Mitochondria Different-Phenotype (%) [1]: 3% and 5% | Population Mitotic Cells (%) [1]: 22% and 16% | Population Normal (%) [1]: 97% and 99% | Population Pyknosed Nuclei (%) [1]: 8% and 4% | Population Tubulin-Different-Phenotype (%) [1]: 4% and 8% | Total Cell Count [1]: 228 and 139 | Population Apoptotic (%) [2]: 80% and 75% | Population Fragmented Nuclei (%) [2]: 31% and 25% | Population Healthy Nuclei (%) [2]: 47% and 54% | Population Hoechst High Intensity Objects (%) [2]: 5% and 2% | Population Membrane Permeable-Phenotype (%) [2]: 33% and 23% | Population Mitochondria Different-Phenotype (%) [2]: 40% and 42% | Population Mitotic Cells (%) [2]: 20% and 25% | Population Normal (%) [2]: 94% and 97% | Population Pyknosed Nuclei (%) [2]: 20% | Population Tubulin-Different-Phenotype (%) [2]: 49% and 37% | Total Cell Count [2]: 233 and 121 | Population Apoptotic (%) [3]: 93% and 100% | Population Fragmented Nuclei (%) [3]: 34% and 21% | Population Healthy Nuclei (%) [3]: 53% and 67% | Population Hoechst High Intensity Objects (%) [3]: 2% and 0% | Population Membrane Permeable-Phenotype (%) [3]: 7% and 8% | Population Mitochondria Different-Phenotype (%) [3]: 2% | Population Mitotic Cells (%) [3]: 6% and 0% | Population Normal (%) [3]: 97% and 99% | Population Pyknosed Nuclei (%) [3]: 11% | Population Tubulin-Different-Phenotype (%) [3]: 6% and 5% | Total Cell Count [3]: 271 and 164 | Population Apoptotic (%) [4]: 87% and 97% | Population Fragmented Nuclei (%) [4]: 39% and 31% | Population Healthy Nuclei (%) [4]: 35% | Population Hoechst High Intensity Objects (%) [4]: 9% and 5% | Population Membrane Permeable-Phenotype (%) [4]: 22% and 21% | Population Mitochondria Different-Phenotype (%) [4]: 33% and 28% | Population Mitotic Cells (%) [4]: 12% and 2% | Population Normal (%) [4]: 90% and 94% | Population Pyknosed Nuclei (%) [4]: 25% and 32% | Population Tubulin-Different-Phenotype (%) [4]: 29% and 17% | Total Cell Count [4]: 239 and 135 | Population Apoptotic (%) [5]: 94% and 96% | Population Fragmented Nuclei (%) [5]: 29% and 10% | Population Healthy Nuclei (%) [5]: 60% and 77% | Population Hoechst High Intensity Objects (%) [5]: 3% | Population Membrane Permeable-Phenotype (%) [5]: 10% and 3% | Population Mitochondria Different-Phenotype (%) [5]: 3% | Population Mitotic Cells (%) [5]: 5% and 3% | Population Normal (%) [5]: 96% | Population Pyknosed Nuclei (%) [5]: 10% and 12% | Population Tubulin-Different-Phenotype (%) [5]: 5% and 3% | Total Cell Count [5]: 339 and 221 | Population Apoptotic (%) [6]: 100% | Population Fragmented Nuclei (%) [6]: 50% | Population Healthy Nuclei (%) [6]: 17% and 18% | Population Hoechst High Intensity Objects (%) [6]: 15% and 9% | Population Membrane Permeable-Phenotype (%) [6]: 47% and 26% | Population Mitochondria Different-Phenotype (%) [6]: 27% and 19% | Population Mitotic Cells (%) [6]: 0% | Population Normal (%) [6]: 84% and 90% | Population Pyknosed Nuclei (%) [6]: 32% and 31% | Population Tubulin-Different-Phenotype (%) [6]: 38% and 23% | Total Cell Count [6]: 251 and 157
